Assay [1] relates to MT4. Briefly: Tested for the cytotoxic concentration required to reduce the number of viable mock infected MT-4 cells. It counts as functional. Particulars: Homo sapiens. In outline: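 Mock-infected MT-4 cells (5 × 10^5/mL) in RPMI-1640 with 10% FCS were exposed to compound dilutions (100 to 0.006 µg/mL). Viable cells were counted by trypan blue at day 5; about 150-200 cells were counted in controls. CC50 is the concentration that reduces viable cell number by 50%.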

Assay [2] is filed under the species Homo sapiens. The assay can be described thus: Inhibition of HIV-1Ba-L replication was measured after 14 days postvirus challenge by HIV-p24 ELISA at the dosage of 3.3 uM concentration in human macrophages. It counts as functional. As to conditions: 336 h. Summed up: (§1)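 Human monocyte/macrophages isolated by 5-day adherence to plastic (10^6 cells/well), >95% pure by esterase and Giemsa staining. Infected with 500 minimal infective doses/well of HIV-1/Ba-L. Compound added from 30 min before virus challenge. Virus excess removed at 48 h and medium renewed with compound. Virus production read by p24 ELISA at day 14. Data are the mean of two independent experiments.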
Background: In an ELISA, binding on a coated surface is turned into a signal by an enzyme label.

Assay [3] concerns MT4. Briefly: Tested for the inhibitory activity of HIV-2 infected MT-4 cells. As to conditions: Homo sapiens. Type of assay: functional, cell-based. In outline: (§2)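 MT-4 cells (5 × 10^5/mL) grown in RPMI-1640 with 10% FCS, 2 mM L-glutamine and 0.075% NaHCO3. Infected with HIV-1 or HIV-2 at 100 CCID50/mL and mixed with compound dilutions (100 to 0.006 µg/mL). After 5 days viable cells were counted by trypan blue staining. EC50 is the concentration that reduces viable-cell loss in infected cultures by 50%.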

Assay [4] relates to CCRF-CEM. Briefly: Tested for the inhibitory activity of virus induced giant cell formation in HIV-1 infected CEM cells. As to conditions: Homo sapiens. It counts as functional, cell-based.
Assay [5] is filed under the species Homo sapiens. The assay can be described thus: Inhibition of HIV-1Ba-L replication was measured after 14 days postvirus challenge by HIV-p24 ELISA at the dosage of 0.16 uM concentration in human macrophages. Particulars: 336 h. It counts as functional. In outline: as §1
The test system of assay [6] is MT4. The assay can be described thus: Tested for the inhibitory activity of HIV-1 infected MT-4 cells. As to conditions: Homo sapiens. Type of assay: functional, cell-based. Summed up:
as §2

Assay [7] has as its system MT4. Briefly: Tested for the ratio between CC50 (MT-4) to EC50 (MT-4). It counts as functional, Homo sapiens.
The species named for assay [8] is Homo sapiens. The assay can be described thus: Inhibition of HIV-1Ba-L replication was measured after 14 days postvirus challenge by HIV-p24 ELISA at the dosage of 0.8 uM concentration in human macrophages. Type of assay: functional. As to conditions: 336 h. In outline:
as §1

In assay [9] the test system is CCRF-CEM. Briefly: Tested for the inhibitory activity of virus induced giant cell formation in HIV-2 infected CEM cells. It counts as functional, cell-based. As to conditions: Homo sapiens.
The species named for assay [10] is Homo sapiens. The assay can be described thus: Inhibition of HIV-1Ba-L replication was measured after 14 days postvirus challenge by HIV-p24 ELISA at the dosage of 0.033 uM concentration in human macrophages. It counts as functional. Particulars: 336 h. Summed up: as §1
For assay [11], the species on record is Homo sapiens. Briefly: Inhibition of HIV-1Ba-L replication was measured after 14 days postvirus challenge by HIV-p24 ELISA at the dosage of 0.034 uM concentration in human macrophages. Particulars: 336 h. It counts as functional. Summed up:
as §1

The species entered for assay [12] is Homo sapiens. The assay can be described thus: Inhibition of HIV-1Ba-L replication was measured after 14 days postvirus challenge by HIV-p24 ELISA at the dosage of 0.85 uM concentration in human macrophages. Type of assay: functional. As to conditions: 336 h. Summed up: as §1
Assay [13] is filed under the species Homo sapiens. The assay can be described thus: Inhibition of HIV-1Ba-L replication was measured after 14 days postvirus challenge by HIV-p24 ELISA at the dosage of 0.17 uM concentration in human macrophages. Type of assay: functional. Particulars: 336 h. In outline: as §1
Assay [14] is filed under the species Homo sapiens. The assay can be described thus: Inhibition of HIV-1Ba-L replication was measured after 14 days postvirus challenge by HIV-p24 ELISA at the dosage of 3.4 uM concentration in human macrophages. It counts as functional. Particulars: 336 h. In outline: as §1

The record followed here is ChEMBL document CHEMBL1127787, “1,2,3-Triazole-[2',5'-bis-O-(tert-butyldimethylsilyl)-beta-D- ribofuranosyl]-3'-spiro-5"-(4"-amino-1",2"-oxathiole 2",2"-dioxide) (TSAO) analogues: synthesis and anti-HIV-1 activity” (J Med Chem, 1994).

What is called CC50 is the concentration that lowers cell viability or growth by half. A high value points to better tolerance by the cells. Usually inhibition stands for the drop in the measured response relative to a control, in per cent. Higher therefore signals a strong effect. What is called EC50 is the concentration that produces a half-maximal response. High values mean a less potent agent, low ones a more potent agent. In the assay with MT4 [1], `CN(C)C(=O)c1cnnn1[C@@H]1O[C@H](CO[Si](C)(C)C(C)(C)C)[C@@]2(OS(=O)(=O)C=C2N)[C@H]1O[Si](C)(C)C(C)(C)C` yielded a cytotoxic concentration (CC50) of 20 µM. Besides, the inhibition at 3.3 µM in the assay filed under Homo sapiens [2] was more than 99%. The EC50 in the assay with MT4 [3] is more than 30 µM; in the assay on CCRF-CEM [4], 0.12 µM; with MT4 [6], 0.06 µM; in the assay on CCRF-CEM [9], more than 7 µM. For the same molecule, the inhibition at 0.16 µM in the assay filed under Homo sapiens [5] was 42%. Besides, in the assay with MT4 [7], the Ratio is recorded as 335. The molecule further came in with an inhibition at 0.8 µM in the assay listed under Homo sapiens [8] of more than 99%. The inhibition at 0.033 µM in the assay filed under Homo sapiens [10] stood at 0%.

For `CCCc1cn([C@@H]2O[C@H](CO[Si](C)(C)C(C)(C)C)[C@@]3(OS(=O)(=O)C=C3N)[C@H]2O[Si](C)(C)C(C)(C)C)nn1`, the CC50 in the assay with MT4 [1] is more than 170 µM. The EC50 with MT4 [3] was more than 170 µM; in the assay with CCRF-CEM [4], 1.3 µM; in the assay with MT4 [6], 0.92 µM; in the assay on CCRF-CEM [9], more than 35 µM. Moreover, the inhibition at 0.034 µM in the assay filed under Homo sapiens [11] was 0%. This molecule gave an inhibition at 0.85 µM in the assay listed under Homo sapiens [12] of 42%. Moreover, the inhibition at 0.17 µM in the assay filed under Homo sapiens [13] amounted to 12%. Moreover, the Ratio in the assay with MT4 [7] was more than 185. The inhibition at 3.4 µM in the assay listed under Homo sapiens [14] was 67%.

In turn, `CC(=O)c1cn([C@@H]2O[C@H](CO[Si](C)(C)C(C)(C)C)[C@@]3(OS(=O)(=O)C=C3N)[C@H]2O[Si](C)(C)C(C)(C)C)nn1` showed a cytotoxic concentration (CC50) in the assay on MT4 [1] of 13 µM. Moreover, the EC50 in the assay on MT4 [3] is more than 7 µM; in the assay with CCRF-CEM [4] it was 1.1 µM; in the assay with MT4 [6], 1.5 µM; in the assay with CCRF-CEM [9], more than 35 µM. The Ratio with MT4 [7] is recorded as 8.6.

The molecule `CCOC(OCC)c1cn([C@@H]2O[C@H](CO[Si](C)(C)C(C)(C)C)[C@@]3(OS(=O)(=O)C=C3N)[C@H]2O[Si](C)(C)C(C)(C)C)nn1` came in with a CC50 in the assay on MT4 [1] of more than 150 µM. Moreover, the 50% effective concentration (EC50) is more than 150 µM with MT4 [3], more than 150 µM with CCRF-CEM [4], 73 µM in the assay on MT4 [6] and more than 150 µM with CCRF-CEM [9]. In the assay with MT4 [7], the Ratio is more than 2.1.

Consider `CCCc1cnnn1[C@@H]1O[C@H](CO[Si](C)(C)C(C)(C)C)[C@@]2(OS(=O)(=O)C=C2N)[C@H]1O[Si](C)(C)C(C)(C)C`, for which the cytotoxic concentration (CC50) in the assay with MT4 [1] was more than 175 µM. Also, the EC50 is more than 350 µM with MT4 [3], 3.9 µM in the assay on CCRF-CEM [4], 3.13 µM in the assay on MT4 [6] and more than 35 µM in the assay with CCRF-CEM [9]. Moreover, the Ratio in the assay on MT4 [7] was more than 56.

For `CC(C)(C)[Si](C)(C)OC[C@H]1O[C@@H](n2cc([Si](C)(C)C)nn2)[C@H](O[Si](C)(C)C(C)(C)C)[C@]12OS(=O)(=O)C=C2N`, in the assay with MT4 [1], the CC50 came out at 9.5 µM. Besides, the EC50 is more than 6.6 µM with MT4 [3], 2.8 µM in the assay with CCRF-CEM [4], not below 6.6 µM in the assay with MT4 [6] and more than 2.6 µM in the assay on CCRF-CEM [9]. In the assay on MT4 [7], the Ratio entry is recorded as “<=1.44”.

For the molecule `CCCCc1cnnn1[C@@H]1O[C@H](CO[Si](C)(C)C(C)(C)C)[C@@]2(OS(=O)(=O)C=C2N)[C@H]1O[Si](C)(C)C(C)(C)C`, in the assay with MT4 [1], the cytotoxic concentration (CC50) is not below 170 µM. Besides, the half-maximal effective concentration (EC50) in the assay with MT4 [3] was more than 170 µM; in the assay with CCRF-CEM [4], 1.5 µM; in the assay with MT4 [6], 1.58 µM; with CCRF-CEM [9] it was more than 35 µM. Also, the Ratio entry in the assay with MT4 [7] was “>=115”.

In the assay with MT4 [1], `CC(C)(C)[Si](C)(C)OC[C@H]1O[C@@H](n2nncc2CBr)[C@H](O[Si](C)(C)C(C)(C)C)[C@]12OS(=O)(=O)C=C2N` yielded a CC50 of 13 µM. Further, the EC50 in the assay on MT4 [3] was more than 6 µM; in the assay on CCRF-CEM [4], more than 1.3 µM; with MT4 [6], not below 6 µM; in the assay with CCRF-CEM [9] it was more than 6 µM. Besides, in the assay on MT4 [7], the Ratio is listed as less than 2.1.

Regarding `CC(C)(C)[Si](C)(C)OC[C@H]1O[C@@H](n2cc(CCCCl)nn2)[C@H](O[Si](C)(C)C(C)(C)C)[C@]12OS(=O)(=O)C=C2N`, half-maximal cytotoxicity in the assay on MT4 [1] (CC50) was put at 53 µM. The 50% effective concentration (EC50) is more than 170 µM in the assay with MT4 [3], 0.66 µM in the assay with CCRF-CEM [4], 0.58 µM in the assay with MT4 [6] and more than 33 µM in the assay on CCRF-CEM [9]. Moreover, the Ratio in the assay with MT4 [7] was found to be 91.4.

`CNC(=O)c1cn([C@@H]2O[C@H](CO[Si](C)(C)C(C)(C)C)[C@@]3(OS(=O)(=O)C=C3N)[C@H]2O[Si](C)(C)C(C)(C)C)nn1`: the CC50 with MT4 [1] is 12 µM. The EC50 in the assay with MT4 [3] is more than 7 µM; with CCRF-CEM [4], 1.2 µM; in the assay with MT4 [6] it was 0.41 µM; with CCRF-CEM [9], more than 7 µM. For the same molecule, the Ratio with MT4 [7] is recorded as 28.8.

As for `COC(=O)c1cnnn1[C@@H]1O[C@H](CO[Si](C)(C)C(C)(C)C)[C@@]2(OS(=O)(=O)C=C2N)[C@H]1O[Si](C)(C)C(C)(C)C`, in the assay with MT4 [1], the half-maximal cytotoxic concentration (CC50) stood at 128 µM. In addition, the EC50 in the assay with MT4 [3] was more than 150 µM; in the assay on CCRF-CEM [4], 0.13 µM; in the assay with MT4 [6], 0.9 µM; with CCRF-CEM [9], more than 40 µM. For the same molecule, the Ratio in the assay with MT4 [7] is given as 142.

As to `CC(C)(C)[Si](C)(C)OC[C@H]1O[C@@H](n2nncc2CCCCl)[C@H](O[Si](C)(C)C(C)(C)C)[C@]12OS(=O)(=O)C=C2N`, in the assay on MT4 [1], the cytotoxic concentration (CC50) was 79 µM. Moreover, the EC50 in the assay with MT4 [3] was more than 164 µM; with CCRF-CEM [4], 0.82 µM; with MT4 [6], 1.9 µM; with CCRF-CEM [9] it was more than 7 µM. Besides, in the assay on MT4 [7], the Ratio is recorded as 40.6.

As for `CCOC(=O)c1cn([C@@H]2O[C@H](CO[Si](C)(C)C(C)(C)C)[C@@]3(OS(=O)(=O)C=C3N)[C@H]2O[Si](C)(C)C(C)(C)C)nn1`, the cytotoxic concentration (CC50) with MT4 [1] was more than 165 µM. For the same molecule, in the assay filed under Homo sapiens [2], the inhibition at 3.3 µM was more than 99%. In addition, the EC50 with MT4 [3] is not below 165 µM; in the assay on CCRF-CEM [4], 0.54 µM; with MT4 [6], 0.79 µM; with CCRF-CEM [9], more than 165 µM. In addition, in the assay filed under Homo sapiens [5], the inhibition at 0.16 µM was determined as 20%. The Ratio in the assay on MT4 [7] is reported as more than 209. In addition, at 0.8 µM the inhibition in the assay filed under Homo sapiens [8] was 98%. The inhibition at 0.033 µM in the assay filed under Homo sapiens [10] worked out at 0%.
